Source: PubChem BioAssay
Shown are actives, neighbours in structure and some others; about 1.7% of the full set was active somewhere.
Scp1 inh: Scp-1 (human) phosphatase inhibition; Recombinant Scp1, phosphopeptide, malachite green phosphate absorbance; AID 493091; inhibition, % at 20 µM; Q9GZU7; 0.88% of 340,000 active;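 active = inhibition above about 50% at 20 µM, limit read from the data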
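Assay system: SCP-1 catalytic fragment, aa 76-261 | Buffer or medium: Tris acetate buffer pH 5.5 with MgCl2 and Tween-20 | Compound: One concentration, 20 µM, with 1.0% DMSO | Also added: Phospho 17-mer peptide substrate | Signal: Absorbance at 630 nm | Incubation: 45 min enzyme reaction at room temperature | Measure: % inhibition of SCP-1 phosphate liberation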
STEP block: inhibitors of human striatal-enriched phosphatase STEP; P54829; recombinant STEP, OMFP fluorogenic substrate, fluorescence; inhibition, % at 20 µM; 0.25% of 360,000 active; AID 588621;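 active = inhibition at 20 µM, scaled per plate between control wells, above about 37%, limit read from the data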
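Assay system: isolated STEP enzyme. Buffer or medium: pH 6.0 Bis-Tris with DTT and Tween 20. Also added: fluorogenic phosphatase substrate OMFP at 25 µM final. Dosing: 20 µM, 1% DMSO. Timing: 20 min reaction, room temperature, in the dark. Measured by: fluorescence intensity, excitation 480 nm, emission 540 nm. Evaluation: normalized % inhibition.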
LMPTP inh: LMPTP (human) inhibition; recombinant LMPTP-A, OMFP fluorogenic substrate, fluorescence intensity; inhibition, % at 20 µM; 0.22% of 360,000 active;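 active = compounds that cut the enzyme signal by at least half of the control window in the single-dose screen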
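Material: LMPTP-A; amount: 0.625 nM enzyme; doses: single 20 µM dose; times: reaction 50 min, room temperature, dark; technique: fluorescence intensity of OMFP turnover product; benchmarks: no-enzyme and uninhibited controls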
Casp6 inh: caspase-6 (human) enzyme inhibition; purified caspase-6, Z-VEID-R110 cleavage fluorescence; inhibition, % at 12.5 µM; P55212; 0.53% of 350,000 active;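 active = mean inhibition across replicates at least about 35%, with every replicate also reaching that limit, limit read from the data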
DNMT1 block: blocks human DNA methyltransferase DNMT1. P26358. inhibition (reported as % activation of signal), % at 10 µM. DNMT1 molecular beacon, Hinp1I cleavage, fluorescence. AID 588458. 0.83% of 360,000 active; in the data active = inhibition above about 50%
Target sequence (P26358 504-1616 limits assumed): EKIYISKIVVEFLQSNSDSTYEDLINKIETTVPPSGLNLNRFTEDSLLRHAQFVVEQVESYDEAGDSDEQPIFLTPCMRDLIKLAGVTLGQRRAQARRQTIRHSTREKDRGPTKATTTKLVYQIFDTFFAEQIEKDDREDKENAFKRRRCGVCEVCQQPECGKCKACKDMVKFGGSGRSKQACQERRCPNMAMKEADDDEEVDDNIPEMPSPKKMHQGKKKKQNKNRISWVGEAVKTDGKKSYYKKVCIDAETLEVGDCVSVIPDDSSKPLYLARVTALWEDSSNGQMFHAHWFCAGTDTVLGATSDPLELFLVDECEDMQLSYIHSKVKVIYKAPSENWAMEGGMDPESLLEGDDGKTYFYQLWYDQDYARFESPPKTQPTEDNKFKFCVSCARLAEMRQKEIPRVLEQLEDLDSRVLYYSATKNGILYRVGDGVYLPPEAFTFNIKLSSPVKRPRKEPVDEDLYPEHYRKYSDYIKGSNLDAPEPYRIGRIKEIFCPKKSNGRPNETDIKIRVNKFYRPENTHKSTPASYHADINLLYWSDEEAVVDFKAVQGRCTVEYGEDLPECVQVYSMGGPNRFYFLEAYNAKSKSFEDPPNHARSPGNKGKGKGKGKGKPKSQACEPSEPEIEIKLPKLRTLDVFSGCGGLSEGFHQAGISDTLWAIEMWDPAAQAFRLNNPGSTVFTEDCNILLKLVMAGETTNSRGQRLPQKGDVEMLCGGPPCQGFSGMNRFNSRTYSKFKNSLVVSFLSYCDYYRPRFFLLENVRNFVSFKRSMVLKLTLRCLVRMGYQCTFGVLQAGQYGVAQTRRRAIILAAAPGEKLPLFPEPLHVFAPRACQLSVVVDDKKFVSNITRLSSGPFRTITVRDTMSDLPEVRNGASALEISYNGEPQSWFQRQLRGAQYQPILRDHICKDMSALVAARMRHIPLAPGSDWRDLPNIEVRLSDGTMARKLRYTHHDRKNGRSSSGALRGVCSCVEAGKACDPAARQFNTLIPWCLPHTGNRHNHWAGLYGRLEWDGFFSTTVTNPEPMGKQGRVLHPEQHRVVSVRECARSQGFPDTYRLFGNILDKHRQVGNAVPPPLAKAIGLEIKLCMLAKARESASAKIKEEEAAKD
SUMO1 PPI mod: modulators of human SUMO1-mediated protein-protein interactions | P63165 | SUMO1 binding to a labelled peptide, TR-FRET, 1 h | inhibition, % at 20 µM | 0.33% of 360,000 active | AID 602429; in the data active = inhibition above about 37%
Scp1 confirm: Scp-1 (human) inhibition, single-dose confirmed; shares compounds with Scp1 inh; recombinant SCP-1 catalytic domain, phosphate release, malachite green absorbance; AID 540281; 61% of 2,500 active; inhibition, % at 20 µM
MG interference: interferes with malachite green readout, flagging false Scp-1 hits. shares compounds with Scp1 inh. Colorimetric interference counterscreen, malachite green absorbance 630 nm. apparent inhibition (interference), % at 20 µM. 2,500 tested, under 10 active. AID 540313;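 also: compounds added after enzyme reaction finished so only phosphate colour detection is probed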
Scp-1 Tm shift: Scp-1 (human) binding by thermal shift. shares compounds with Scp1 inh. Recombinant SCP1, Sypro Orange thermal shift Tm. thermal shift relative to vanadate control, % at 40 µM. 25% of 1,500 active;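 active = substances whose mean melting-temperature shift, as a percentage of the reference inhibitor's shift, reaches about 5.3%, limit read from the data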
Beacon interf DR: shows spectral interference in the DNMT1 beacon assay; 200 tested, under 10 active; molecular beacon fluorescence, spectral interference counter-screen; shares compounds with DNMT1 block; IC50, µM; call rule not given here
DNMT1 inh conf: confirmation of human DNMT1 inhibitors; DNMT1 molecular beacon HinP1I cleavage, fluorescence; inhibition, % at 10 µM; shares compounds with DNMT1 block; 8% of 2,300 active;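 active = average inhibition of at least 30% in the single-concentration confirmation test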
DNMT1 interf: counter-screen for DNMT1 inhibitors: spectral interference; shares compounds with DNMT1 block; DNMT1 molecular beacon spectral interference counterscreen, fluorescence 485/520; activation (fluorescence interference), % at 10 µM; 1% of 2,300 active; AID 602387;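 active = activation of at least 30% at 10 µM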;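 also: DNMT1 catalytic domain with a HinP1I cleavage step and a FAM/dabcyl DNA beacon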
A number is an active result; . = inactive; / = no result shown.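 The calls were made as follows, unless noted: active = inhibition of at least 30% at 20 µM; inactive = the rest.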

SMILES	Scp1 inh	STEP block	LMPTP inh	Casp6 inh	DNMT1 block	SUMO1 PPI mod	Scp1 confirm	MG interference	Scp-1 Tm shift	others
COc1ccc(CC(=O)C2C(=O)N(C)c3ccccc32)cc1OC (stereo unspecified)	.	.	.	.	.	.	/	/	/
O=C1NCN(c2ccccc2)C12CCN(C(c1cc3ccccc3o1)c1nnnn1C1CCCCC1)CC2 (stereo unspecified)	/	.	.	.	.	.	/	/	/
CCN(CC)P(c1n(C)cc[n+]1C)N(CC)CC	99	.	.	.	.	.	83	.	.
Cc1cc(/C=C2\C(=O)NC(=O)N(c3ccc(Br)cc3)C2=O)c(C)n1-c1cc(C(=O)O)cc(C(=O)O)c1	60	.	.	.	83	.	42	.	.	DNMT1 inh conf=.;DNMT1 interf=.
CCOc1cccc(N2C(=O)/C(=C/c3ccco3)C(=O)NC2=S)c1	74	56	.	87	98	56	70	.	6.4	Beacon interf DR=.;DNMT1 inh conf=80;DNMT1 interf=.
Cc1nc2ccc(Cl)cc2c(=O)n1-c1cccc(Cl)c1	.	.	.	.	.	.	/	/	/
COc1ccc(C=C2C(=O)NC(=S)NC2=O)cc1OC	.	.	.	.	.	.	/	/	/
C[N+]1(CC2COC(c3ccco3)O2)CCCCC1 (stereo unspecified)	109	.	.	.	.	.	84	.	.
CC(C)[N+](C)(CCC(C(N)=O)(c1ccccc1)c1ccccc1)C(C)C	99	.	.	.	.	.	91	.	.
O=C1NC(=O)N(c2ccc3c(c2)OCO3)C(=O)/C1=C\c1ccc(-c2ccccc2C(=O)O)o1	56	.	.	43	90	.	52	.	.	DNMT1 inh conf=.;DNMT1 interf=.
COc1ccc(CN2C(=O)NC(=O)/C(=C\c3ccco3)C2=O)cc1	82	.	.	82	86	.	58	.	5.5	Beacon interf DR=.;DNMT1 inh conf=.;DNMT1 interf=.
O=C(NCC1=C(c2cccc3ccccc23)C[C@@H]2CC[C@H]1N2Cc1ccco1)c1cccnc1	/	.	.	.	.	.	/	/	/
C[C@]12CCC3C(CC[C@H]4C[C@@H](O)CC[C@]34C)C1C[C@@H](Br)[C@@H]2O (stereo partly specified)	59	/	/	.	/	/	.	.	/
O=C(C1c2ccccc2C(=O)N2CCc3ccccc3C12)N1CCC2(CC1)OCCO2 (stereo unspecified)	.	.	.	/	.	.	/	/	/
CN1CCC(OC(=O)Cc2ccccc2)CC1	.	.	.	/	.	.	/	/	/
Cc1ccc(/C=C2/C(=O)NC(=O)N(CCc3ccc(F)cc3)C2=O)o1	.	.	.	/	.	.	/	/	/
O=C1NC(=O)N(CCc2ccc(F)cc2)C(=O)/C1=C/c1ccco1	92	48	66	83	98	80	66	.	.	DNMT1 inh conf=.;DNMT1 interf=.
CCN(CC)c1ccc(N=Cc2c(O)[nH]c(=O)[nH]c2=O)cc1	.	.	.	.	.	.	/	/	/
CCN1[C@@H]2Cn3c(ccc(-c4ccc(OC)cc4)c3=O)[C@H]1[C@@H](C(=O)OC)[C@@H]2CO	/	/	/	.	/	/	/	/	/
C[N+]1(CC(COCc2ccccc2)OC(=O)Cc2ccccc2)CCOCC1 (stereo unspecified)	112	.	.	.	.	.	89	.	.
C[C@]12C=CC(=O)C=C1CC[C@@H]1C2CC[C@]2(C)OC(=O)CCC12 (stereo partly specified)	.	.	.	.	.	.	/	/	/
COc1ccc(C(=O)N/N=C/C23CC[C@@H](O)CC2(O)CC[C@@H]2[C@@H]3CCC3(C)C(C4=CC(=O)OC4)CCC23O)cc1 (stereo partly specified)	56	.	.	.	.	.	.	.	/
O=[N+]([O-])c1cccc(O)c1	.	.	.	.	.	.	/	/	/
Cc1cc(/C=C2\C(=O)NC(=O)N(c3ccc(Cl)cc3)C2=O)c(C)n1-c1cccc(C(=O)O)c1	52	.	.	.	74	.	51	.	6.9	DNMT1 inh conf=.;DNMT1 interf=.
O=[N+]([O-])c1cc(S(=O)(=O)c2ccc(O)c([N+](=O)[O-])c2)ccc1O	56	.	.	/	.	.	61	.	17
SMILES	Scp1 inh	STEP block	LMPTP inh	Casp6 inh	DNMT1 block	SUMO1 PPI mod	Scp1 confirm	MG interference	Scp-1 Tm shift	others
Cc1cc(/C=C2/C(=O)NC(=O)N(c3ccc(Br)cc3)C2=O)c(C)n1C	.	.	.	.	.	.	/	/	/
COc1ccc(-c2ccc([C@@H]3[C@H](CO)N4CCCCN(C(=O)Cc5ccncc5)C[C@@H]34)cc2)cc1	/	/	/	.	/	/	/	/	/
COc1ccccc1/C=C1\C(=O)NC(=S)N(c2ccccc2)C1=O	.	.	.	/	.	.	/	/	/
COC(=O)C1=C(c2cccc(C#N)c2)C[C@@H]2CC[C@H]1N2C(=O)NCCO	71	.	.	.	.	.	.	.	/
CN(C)C(=O)OCc1n(C)cc[n+]1C	.	.	.	/	.	.	/	/	/
CCOc1cc(C=C2C(=O)NC(=S)NC2=O)ccc1O	.	.	.	.	.	.	.	.	/
CCCCn1c(N)c(C(=O)OCCOC)c2nc3ccccc3nc21	.	.	.	.	.	.	/	/	/
CC1([N+](=O)[O-])COP(=O)(Nc2cccc(F)c2)OC1 (stereo unspecified)	.	.	.	.	.	.	/	/	/
CCOC(=O)c1ccc(N=C(C)c2c(O)[nH]c(=O)[nH]c2=O)cc1	.	.	.	.	.	.	/	/	/
CN1CCN(C(=O)COc2ccc(N(C)S(=O)(=O)c3ccc(F)cc3)cc2)CC1	68	.	.	.	.	.	.	.	/
C[Se]C[C@@H](N)C(=O)O	68	.	.	.	.	.	31	.	.
CCCC[N+]12CCC(CC1)C(=C(c1ccccc1)c1ccccc1)C2	98	.	.	.	.	.	86	.	.
CC1CC(OC(=O)c2ccccc2)CC(C)N1C (stereo unspecified)	.	.	.	/	.	.	/	/	/
